Tests used:
[1] = Therapeutic index, ratio of CC50 for human BE(2)-C cells to IC50 for Western equine encephalitis virus; settings: read-out: Ratio CC50/IC50
[2] = Cytotoxicity against human BE(2)-C cells after 18 to 20 hrs by MTT assay; assay type: cell-based
[3] = system: Western equine encephalitis virus; assay: Antiviral activity against Western equine encephalomyelitis virus infected in human BE(2)-C cells assessed as inhibition of viral RNA replication after 18 to 20 hrs by luciferase reporter gene assay; assay type: functional, cell-based
[4] = molecular target: MDR1 (ABCB1, P-glycoprotein) (Homo sapiens, UniProt P08183); assay: Inhibition of human MDR1 expressed in MDCK2 cells assessed as increase of rhodamine 123 uptake at 30 uM up to 240 mins relative to control; assay type: ADME, cell-based, MDCK-II; settings: MDCK2 cells expressing human MDR1, probe rhodamine 123
MDR1 (ABCB1, P-glycoprotein), sequence (P08183 whole entry): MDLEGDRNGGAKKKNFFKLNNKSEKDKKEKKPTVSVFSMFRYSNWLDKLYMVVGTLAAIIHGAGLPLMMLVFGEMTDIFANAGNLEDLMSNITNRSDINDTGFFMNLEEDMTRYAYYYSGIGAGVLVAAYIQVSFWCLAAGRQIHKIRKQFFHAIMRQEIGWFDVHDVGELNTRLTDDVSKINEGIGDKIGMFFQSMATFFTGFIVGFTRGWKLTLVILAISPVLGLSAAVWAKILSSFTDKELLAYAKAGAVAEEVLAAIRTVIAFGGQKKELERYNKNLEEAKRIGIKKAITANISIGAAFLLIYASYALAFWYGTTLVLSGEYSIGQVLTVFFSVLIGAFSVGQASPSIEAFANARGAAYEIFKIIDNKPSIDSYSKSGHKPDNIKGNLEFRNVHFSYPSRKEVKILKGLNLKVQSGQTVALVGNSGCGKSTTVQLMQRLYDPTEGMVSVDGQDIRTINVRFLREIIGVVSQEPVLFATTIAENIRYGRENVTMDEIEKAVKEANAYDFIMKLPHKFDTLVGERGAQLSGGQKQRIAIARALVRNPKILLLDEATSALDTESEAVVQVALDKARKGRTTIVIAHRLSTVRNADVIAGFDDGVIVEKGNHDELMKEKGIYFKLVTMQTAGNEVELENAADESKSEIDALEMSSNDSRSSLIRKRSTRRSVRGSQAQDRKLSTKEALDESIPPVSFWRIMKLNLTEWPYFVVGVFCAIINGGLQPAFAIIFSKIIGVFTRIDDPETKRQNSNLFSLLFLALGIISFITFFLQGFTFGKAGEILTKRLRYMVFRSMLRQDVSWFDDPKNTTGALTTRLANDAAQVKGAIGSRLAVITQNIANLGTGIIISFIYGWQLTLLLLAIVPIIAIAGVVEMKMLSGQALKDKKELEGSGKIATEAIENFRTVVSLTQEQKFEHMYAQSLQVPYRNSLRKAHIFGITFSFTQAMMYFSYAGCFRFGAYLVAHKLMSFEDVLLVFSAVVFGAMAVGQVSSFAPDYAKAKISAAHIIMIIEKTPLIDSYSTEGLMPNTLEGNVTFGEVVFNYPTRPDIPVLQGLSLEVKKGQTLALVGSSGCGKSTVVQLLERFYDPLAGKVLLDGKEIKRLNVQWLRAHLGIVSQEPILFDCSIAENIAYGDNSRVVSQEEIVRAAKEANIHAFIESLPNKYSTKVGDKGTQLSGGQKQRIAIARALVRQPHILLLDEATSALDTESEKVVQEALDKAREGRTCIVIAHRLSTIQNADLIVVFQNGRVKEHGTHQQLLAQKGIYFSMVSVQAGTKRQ
How it was run: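 Confluent MDR1-MDCKII cells (human Pgp-transfected) given fresh DMEM with 10 μM rhodamine 123, plus vehicle, tariquidar (5 μM) or compound (30 μM). Uptake at 37°C from 1 to 240 min, stopped by ice-cold PBS washes. Fluorescence read at ex 525/em 560-640 nm. Result expressed as % of same-day tariquidar effect, (Cav−Cveh)*100/(Ctar−Cveh). Triplicates on ≥3 occasions.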

Fort Morgan virus = assay: Antiviral activity against Fort Morgan virus infected in human BE(2)-C cells assessed as reduction of viral titer at 25 uM after 24 hrs by plaque reduction assay (reference value: 47.1 +/- 10.5 x 10^6 pfu/ml); assay type: functional
[5] = Cytotoxicity against human BE(2)-C cells assessed as cell viability at 25 uM after 24 hrs by MTT assay relative to control; assay type: cell-based; settings: read-out: Activity
[6] = Kinetic solubility of the compound; assay type: physicochemical
[7] = Half life in Balb-C mouse liver microsomes; assay type: ADME, Microsome
How it was run: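 Compound incubated with Balb-C mouse liver microsomes, and half-life determined for oxidative metabolism. Values are means of ≥2 independent incubations.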

Brain [8] = assay: Drug level in C57BL/6 mouse brain at 20 mg/kg, ip after 12 hrs; assay type: ADME, organism-based; parameters: dose 20 mg/kg, route intraperitoneal; settings: in vivo, BLD = below limit of detection
How it was run: (§1)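 Female C57BL/6 mice were given a single IP dose in 2% sterile DMSO/PBS. At each time point, duplicate mice had blood taken by cardiac puncture. They were then perfused with PBS, and the cerebrum was harvested and flash frozen on dry ice. Brain drug levels were quantified by LC/MS/MS and reported as ng/g; BLQ means below the limit of quantitation.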

Brain [9] = assay: Drug level in C57BL/6 mouse brain at 20 mg/kg, ip after 2 hrs; assay type: ADME, organism-based; parameters: dose 20 mg/kg, route intraperitoneal; settings: in vivo, BLD = below limit of detection; how it was run: as §1
[10] = Drug level in C57BL/6 mouse brain at 20 mg/kg, ip after 30 mins; assay type: ADME, organism-based; parameters: dose 20 mg/kg, route intraperitoneal; settings: read-out: Drug uptake
How it was run: (§2)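 C57BL/6 female mice given a single IP injection of compound in 2% sterile DMSO/PBS, at the stated dose. Duplicate mice per time point. Blood taken by cardiac puncture into EDTA and plasma separated. Cerebrum harvested after PBS perfusion and flash-frozen. Drug quantified by LC/MS/MS as ng/mL plasma or ng/g brain.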

Plasma [11] = assay: Plasma concentration in C57BL/6 mouse at 20 mg/kg, ip after 12 hrs; assay type: ADME, organism-based; parameters: dose 20 mg/kg, route intraperitoneal; settings: in vivo, BLD = below limit of detection; how it was run: as §2
[12] = Plasma concentration in C57BL/6 mouse at 20 mg/kg, ip after 2 hrs; assay type: ADME, organism-based; parameters: dose 20 mg/kg, route intraperitoneal; how it was run: as §2
[13] = Plasma concentration in C57BL/6 mouse at 20 mg/kg, ip after 30 mins; assay type: ADME, organism-based; parameters: dose 20 mg/kg, route intraperitoneal; how it was run: as §2
[14] = system: Western equine encephalitis virus; assay: Antiviral activity against Western equine encephalomyelitis virus infected in human BE(2)-C cells assessed as reduction of viral titer at 25 uM after 24 hrs by plaque reduction assay (reference value: 25.7 +/- 5.2 x 10^6 pfu/ml); assay type: functional
Brain [15] = assay: Drug level in C57BL/6 mouse brain at 30 mg/kg, ip after 12 hrs; assay type: ADME, organism-based; parameters: dose 30 mg/kg, route intraperitoneal; settings: in vivo, BLD = below limit of detection; how it was run: as §1
Brain [16] = assay: Drug level in C57BL/6 mouse brain at 30 mg/kg, ip after 2 hrs; assay type: ADME, organism-based; parameters: dose 30 mg/kg, route intraperitoneal; settings: in vivo, BLD = below limit of detection; how it was run: as §1
Brain [17] = assay: Drug level in C57BL/6 mouse brain at 30 mg/kg, ip after 30 mins; assay type: ADME, organism-based; parameters: dose 30 mg/kg, route intraperitoneal; settings: in vivo, 0.5 h, BLD = below limit of detection; how it was run: as §1
Plasma [18] = assay: (§3) Plasma concentration in C57BL/6 mouse at 30 mg/kg, ip after 12 hrs; assay type: ADME, organism-based; parameters: dose 30 mg/kg, route intraperitoneal; settings: mouse, in vivo, 12 h, BLD = below limit of detection; how it was run: as §2
[19] = Plasma concentration in C57BL/6 mouse at 30 mg/kg, ip after 2 hrs; assay type: ADME, organism-based; parameters: dose 30 mg/kg, route intraperitoneal; how it was run: as §2
[20] = Plasma concentration in C57BL/6 mouse at 30 mg/kg, ip after 30 mins; assay type: ADME, organism-based; parameters: dose 30 mg/kg, route intraperitoneal; how it was run: as §2
[21] = as §3; assay type: ADME, organism-based; parameters: dose 30 mg/kg, route intraperitoneal; settings: C57BL/6, mouse, plasma; how it was run: as §2

## O=C(NCCc1ccncc1)C1CCN(C(=O)c2cc3ccccc3n2Cc2c(F)cccc2F)CC1
[1]
  selectivity ratio: 50
[2]; be(2)-c
  CC50: 34.5 µM
[3]
  IC50: 1.3 µM
[4]
  inhibition at 4 h, 30 µM: 28.5%

## O=C(NCCc1ccncc1)C1CCN(C(=O)c2cc3ccncc3n2Cc2ccc(Cl)cc2)CC1
Fort Morgan virus
  Activity: 69.4 ×10⁶ PFU/ml
[5]
  viability at 24 h, 25 µM: 66.1%
[6]
  Kinetic_solubility: 125 µM
[7]
  t1/2: 9.1 min
[2]; be(2)-c
  CC50: 77.1 µM
[3]
  IC50: 4.4 µM
[4]
  inhibition at 4 h, 30 µM: 1.2%

## O=C(NCCc1ccncc1)C1CCN(C(=O)c2cccn2Cc2ccc(Cl)cc2)CC1
Brain [8]
  Drug uptake: BLD
Brain [9]
  Drug uptake: BLD
[10]
  concentration at 0.5 h: 19 ng/g
Plasma [11]
  Cp: BLD
[12]
  concentration at 2 h: 5 ng/mL
[13]
  concentration at 0.5 h: 124 ng/mL
Fort Morgan virus
  Activity: 23.8 ×10⁶ PFU/ml
[5]
  viability at 24 h, 25 µM: 59.1%
[14]
  Activity: 4.9 ×10⁶ PFU/ml
[6]
  Kinetic_solubility: 125 µM
[7]
  t1/2: 2.9 min
[2]; BE(2)-C cells
  CC50: > 100 µM
[3]
  IC50: 0.7 µM
[4]
  inhibition at 4 h, 30 µM: -1.2%

## C[C@@H](NC(=O)C1CCN(C(=O)c2cc3ccccc3n2Cc2ccc(Cl)cc2)CC1)c1ccccc1
Brain [15]
  Drug uptake: BLD
Brain [16]
  Drug uptake: BLD
Brain [17]
  Drug uptake: BLD
Plasma [18]
  Cp: BLD
[19]
  concentration at 2 h: 30 ng/mL
[20]
  concentration at 0.5 h: 10 ng/mL
Fort Morgan virus
  Activity: 39.3 ×10⁶ PFU/ml
[5]
  viability at 24 h, 25 µM: 36.7%
[14]
  Activity: 8.8 ×10⁶ PFU/ml
[6]
  Kinetic_solubility: 8 µM
[7]
  t1/2: 2.1 min
[2]; BE(2)-C cells
  CC50: > 100 µM
[3]
  IC50: 6.5 µM
[4]
  inhibition at 4 h, 30 µM: 24.4%

## O=C(NCCc1ccncc1)C1CCN(C(=O)c2cc3ccccc3n2Cc2ccc(Cl)cc2)CC1
Brain [15]
  Drug uptake: BLD
Brain [16]
  Drug uptake: BLD
Brain [17]
  Drug uptake: BLD
[21]
  concentration at 12 h: 23 ng/mL
[19]
  concentration at 2 h: 79 ng/mL
[20]
  concentration at 0.5 h: 59 ng/mL
Fort Morgan virus
  Activity: 4.9 ×10⁶ PFU/ml
[5]
  viability at 24 h, 25 µM: 60.7%
[14]
  Activity: 0.5 ×10⁶ PFU/ml
[6]
  Kinetic_solubility: 31 µM
[7]
  t1/2: 11.5 min
[2]; be(2)-c
  CC50: 49.9 µM
[3]
  IC50: 0.5 µM
[4]
  inhibition at 4 h, 30 µM: 30.9%

## CC(NC(=O)C1CCN(C(=O)c2cc3ccccc3n2Cc2ccc(Cl)cc2)CC1)c1ccncc1 (racemic)
Fort Morgan virus
  Activity: 3.7 ×10⁶ PFU/ml
[5]
  viability at 24 h, 25 µM: 63.2%
[14]
  Activity: 0.7 ×10⁶ PFU/ml
[6]
  Kinetic_solubility: 31 µM
[2]; be(2)-c
  CC50: 90.1 µM
[3]
  IC50: 2.4 µM
[4]
  inhibition at 4 h, 30 µM: 43.1%

## NC(=O)c1ncn([C@@H]2O[C@H](CO)[C@@H](O)[C@H]2O)n1 [RIBAVIRIN]
Fort Morgan virus
  Activity: 53.5 ×10⁶ PFU/ml
[5]
  viability at 24 h, 25 µM: 32.6%
[14]
  Activity: 9.3 ×10⁶ PFU/ml
[3]
  IC50: 16 µM
